Test results: ChEMBL document CHEMBL1147857, “A chromone analog inhibits TNF-alpha induced expression of cell adhesion molecules on human endothelial cells via blocking NF-kappaB activation” (Bioorg Med Chem, 2007)
The source made the active and inactive calls. No cut-off for these calls is given here.

Assays:
HUVEC [1] = assay: Inhibition of TNF-alpha-induced ICAM1 expression in HUVEC cells after 2 hrs by ELISA; type: functional, cell-based; conditions: Homo sapiens
In short: (§1)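 Cell-ELISA: HUVECs were pretreated with compound for 2 h, then given TNF-α 10 ng/ml for 16 h (ICAM-1, VCAM-1) or 4 h (E-selectin). Cells were fixed in 1% glutaraldehyde and blocked with 3% milk. Specific mAbs were applied overnight at 4 °C, then HRP goat anti-mouse, with OPD substrate at pH 4.5. The reaction was stopped with H2SO4 and A490 read. % inhibition = [1 − A490(compound)/A490(control)] × 100. Three independent experiments.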

HUVEC [2] = assay: Inhibition of TNF-alpha-induced ICAM1 expression in HUVEC cells at 90 ug/ml after 2 hrs by ELISA; type: functional; conditions: Homo sapiens; in short: as §1
[3] = Cytotoxicity against HUVEC cells assessed as cell viability at 90 ug/ml after 24 hrs by MTT assay; type: cell-based; conditions: human, read-out: Activity
In short: (§2)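 Primary HUVECs were isolated by mild trypsinization, grown in M-199 with 15% FCS and ECGF, and used at passages 3–4. Cells got compound or 0.25% DMSO vehicle for 24 h. MTT (5 mg/ml) was added for the final 4 h, formazan dissolved in DMSO, and A570 read. Trypan blue exclusion confirmed the result. Runs were done at least 3 times in triplicate wells.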

Liver microsomes [4] = assay: Inhibition of NADPH-catalyzed lipid peroxidation in Wistar rat liver microsome at 90 ug/ml after 10 mins; type: functional
In short: (§3)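 Liver microsomes came from male Wistar rats of about 200 g. Each mix held microsomes (1 mg protein), 0.025 M Tris-HCl pH 7.5, 3 mM ADP and 0.15 mM FeCl3. Mixes were preincubated 10 min at 37 °C, then 10 min with compound in DMSO. Peroxidation was started with 0.5 mM NADPH and stopped with TCA/HCl/TBA. Samples were heated at 95 °C for 30 min and TBA-reactive substance read at 535 nm.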

HUVEC [5] = assay: Inhibition of TNF-alpha-induced ICAM1 expression in HUVEC cells at 60 ug/ml after 2 hrs by ELISA; type: functional; conditions: Homo sapiens; in short: as §1
[6] = Cytotoxicity against HUVEC cells assessed as cell viability at 60 ug/ml after 24 hrs by MTT assay; type: cell-based; conditions: human, read-out: Activity; in short: as §2
Liver microsomes [7] = assay: Inhibition of NADPH-catalyzed lipid peroxidation in Wistar rat liver microsome at 60 ug/ml after 10 mins; type: functional; in short: as §3
Liver microsomes [8] = assay: Inhibition of NADPH-catalyzed lipid peroxidation in Wistar rat liver microsome at 110 ug/ml after 10 mins; type: functional; in short: as §3
HUVEC [9] = assay: Inhibition of TNF-alpha-induced ICAM1 expression in HUVEC cells at 110 ug/ml after 2 hrs by ELISA; type: functional; conditions: Homo sapiens; in short: as §1
[10] = Cytotoxicity against HUVEC cells assessed as cell viability at 110 ug/ml after 24 hrs by MTT assay; type: cell-based; conditions: human, read-out: Activity; in short: as §2
Liver microsomes [11] = assay: Inhibition of NADPH-catalyzed lipid peroxidation in Wistar rat liver microsome at 80 ug/ml after 10 mins; type: functional; in short: as §3
[12] = Cytotoxicity against HUVEC cells assessed as cell viability at 80 ug/ml after 24 hrs by MTT assay; type: cell-based; conditions: human, read-out: Activity; in short: as §2
HUVEC [13] = assay: Inhibition of TNF-alpha-induced ICAM1 expression in HUVEC cells at 80 ug/ml after 2 hrs by ELISA; type: functional; conditions: Homo sapiens; in short: as §1
Liver microsomes [14] = assay: Inhibition of NADPH-catalyzed lipid peroxidation in Wistar rat liver microsome at 100 ug/ml after 10 mins; type: functional; in short: as §3
HUVEC [15] = assay: Inhibition of TNF-alpha-induced ICAM1 expression in HUVEC cells at 100 ug/ml after 2 hrs by ELISA; type: functional; conditions: Homo sapiens; in short: as §1
[16] = Cytotoxicity against HUVEC cells assessed as cell viability at 100 ug/ml after 24 hrs by MTT assay; type: cell-based; conditions: human, read-out: Activity; in short: as §2
Neutrophil [17] = assay: Inhibition of TNF-alpha-induced adhesion of neutrophils to endothelium after 2 hrs by neutrophil adhesion assay; type: functional, cell-based; conditions: Homo sapiens
In short: (§4)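 Static adhesion: HUVEC monolayers were pretreated with compound for 2 h, then given TNF-α 10 ng/ml for 6 h. Neutrophils from healthy donor blood (dextran sedimentation, Ficoll-Hypaque, hypotonic lysis) were added at 6 × 10^4/well and left 1 h at 37 °C. Bound cells were measured with OPD/CTAB/aminotriazole substrate at A490. % inhibition was calculated as for the ELISA. Three independent experiments.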

HUVEC [18] = assay: Inhibition of TNF-alpha-induced NF-kappaB activation in HUVEC after 2 hrs by […] mobility shift assay; type: functional, cell-based; conditions: Homo sapiens
In short: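 HUVECs were pretreated with compound for 2 h, then given TNF-α 10 ng/ml for 30 min. Nuclear extract (10 µg) was incubated with 40–80 fmol of 32P-labelled NF-κB oligonucleotide in HEPES/NaCl/Tris buffer pH 7.5 with poly(dI-dC), 30 min at room temperature. Complexes were resolved on a 4% native gel and seen by autoradiography. Specificity was checked with excess unlabelled oligo.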

HUVEC [19] = assay: Inhibition of TNF-alpha-induced E-selectin expression in HUVEC cells at 90 ug/ml after 2 hrs by ELISA; type: functional; conditions: Homo sapiens; in short: as §1
HUVEC [20] = assay: Inhibition of TNF-alpha-induced VCAM1 expression in HUVEC cells after 2 hrs by ELISA; type: functional, cell-based; conditions: Homo sapiens; in short: as §1
Neutrophil [21] = assay: Inhibition of TNF-alpha-induced adhesion of neutrophils to endothelium at 90 ug/ml after 2 hrs by neutrophil adhesion assay; type: functional; conditions: Homo sapiens; in short: as §4
HUVEC [22] = assay: Blockade of TNF-alpha-induced p65 nuclear translocation in HUVEC cells after 2 hrs by Western blot; type: functional, cell-based; conditions: Homo sapiens
In short: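 HUVECs (2 × 10^6) were pretreated with or without compound for 2 h, then given TNF-α 10 ng/ml for 30 min. Extracts ran on 8% SDS-PAGE and were blotted with anti-p65, with γ-tubulin as loading control. Detection used an HRP anti-rabbit secondary and DAB.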

HUVEC [23] = assay: Inhibition of TNF-alpha-induced E-selectin expression in HUVEC cells at 90 ug/ml after 2 hrs by flow cytometry; type: functional; conditions: Homo sapiens
In short: (§5)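 Flow cytometry: HUVECs were pretreated with compound for 2 h, then given TNF-α 10 ng/ml for 16 h (ICAM-1, VCAM-1) or 4 h (E-selectin). Cells were dislodged and stained with mAb (1.0 µg/10^6 cells, 30 min, 4 °C), then FITC goat anti-mouse IgG. Cells were fixed in 1% paraformaldehyde and 20,000 events acquired. Autofluorescence was subtracted and mean fluorescence intensity taken from three independent experiments.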

HUVEC [24] = assay: Inhibition of TNF-alpha-induced VCAM1 expression in HUVEC cells at 90 ug/ml after 2 hrs by ELISA; type: functional; conditions: Homo sapiens; in short: as §1
HUVEC [25] = assay: Inhibition of TNF-alpha-induced ICAM1 expression in HUVEC cells at 90 ug/ml after 2 hrs by flow cytometry; type: functional; conditions: Homo sapiens; in short: as §5
HUVEC [26] = assay: Inhibition of TNF-alpha-induced E-selectin expression in HUVEC cells after 2 hrs by ELISA; type: functional, cell-based; conditions: Homo sapiens; in short: as §1
HUVEC [27] = assay: Inhibition of TNF-alpha-induced VCAM1 expression in HUVEC cells at 90 ug/ml after 2 hrs by flow cytometry; type: functional; conditions: Homo sapiens; in short: as §5
[28] = Cytotoxicity against HUVEC cells assessed as cell viability at 70 ug/ml after 24 hrs by MTT assay; type: cell-based; conditions: human, read-out: Activity; in short: as §2
Liver microsomes [29] = assay: Inhibition of NADPH-catalyzed lipid peroxidation in Wistar rat liver microsome at 70 ug/ml after 10 mins; type: functional; in short: as §3
HUVEC [30] = assay: Inhibition of TNF-alpha-induced ICAM1 expression in HUVEC cells at 70 ug/ml after 2 hrs by ELISA; type: functional; conditions: Homo sapiens; in short: as §1

With `C=CCOC(=O)/C=C/c1coc2ccccc2c1=O` the IC50 (HUVEC [1]) was 251 µM, the inhibition at 90 µg/mL (HUVEC [2]) was 64.5% and the viability at 24 h, 90 ug/ml [3] was 95%. For the same compound, the inhibition (Liver microsomes [4]) was 43.4%.

`CC(C)OC(=O)/C=C/c1coc2cc(O)ccc2c1=O` gave an IC50 (HUVEC [1]) of 218 µM, an inhibition at 60 µg/mL (HUVEC [5]) of 52.5% and a viability at 24 h, 60 ug/ml [6] of 96%. The inhibition (Liver microsomes [7]) was 26.2%.

`CCCOC(=O)/C=C/c1coc2cc(O)ccc2c1=O` showed an IC50 (HUVEC [1]) of 349 µM, an inhibition (Liver microsomes [8]) of 39.8% and an inhibition at 110 µg/mL (HUVEC [9]) of 63.5%. The viability at 24 h, 110 ug/ml [10] was 97%.

For `CCCOC(=O)/C=C/c1coc2ccccc2c1=O`, the IC50 (HUVEC [1]) was 227 µM, the inhibition (Liver microsomes [11]) was 42.5% and the viability at 24 h, 80 ug/ml [12] was 97%. The inhibition at 80 µg/mL (HUVEC [13]) was 81.8%.

Compound `CCOC(=O)/C=C/c1coc2cc(O)ccc2c1=O` has an IC50 (HUVEC [1]) of 269 µM, an inhibition at 90 µg/mL (HUVEC [2]) of 68.2% and a viability at 24 h, 90 ug/ml [3] of 95%. For the same compound, the inhibition (Liver microsomes [4]) was 32.3%.

In the case of `C=CCOC(=O)/C=C/c1coc2cc(O)ccc2c1=O`, the inhibition (Liver microsomes [14]) is reported as 13.3%, the IC50 (HUVEC [1]) is reported as 273 µM and the inhibition at 100 µg/mL (HUVEC [15]) is reported as 55.2%. It also gave a viability at 24 h, 100 ug/ml [16] of 97%.

`O=c1ccoc2ccccc12` [CHROMONE] gave an inhibition at 90 µg/mL (HUVEC [2]) of 47.5%, a viability at 24 h, 90 ug/ml [3] of 95% and an inhibition (Liver microsomes [4]) of 25.4%.

For `CCOC(=O)/C=C/c1coc2ccccc2c1=O`, the IC50 (HUVEC [1]) was 184 µM, the inhibition at 90 µg/mL (HUVEC [2]) was 90% and the Activity (Neutrophil [17]) was “Dose-dependent effect”. The Activity (HUVEC [18]) was “Active”, the inhibition at 90 µg/mL (HUVEC [19]) was over 95% and the Activity (HUVEC [20]) was “Dose-dependent effect”. For the same compound, the inhibition at 90 µg/mL (Neutrophil [21]) was 65%, the Activity (HUVEC [22]) was “Active” and the inhibition at 90 µg/mL (HUVEC [23]) was 95%. The viability at 24 h, 90 ug/ml [3] was 96%, the inhibition at 90 µg/mL (HUVEC [24]) was over 95% and the inhibition (Liver microsomes [4]) was 52.9%. The inhibition at 90 µg/mL (HUVEC [25]) was 95%, the Activity (HUVEC [26]) was “Dose-dependent effect” and the inhibition at 90 µg/mL (HUVEC [27]) was 95%.

In the case of `CC(C)OC(=O)/C=C/c1coc2ccccc2c1=O`, the IC50 (HUVEC [1]) is reported as 232 µM, the viability at 24 h, 70 ug/ml [28] is reported as 98% and the inhibition (Liver microsomes [29]) is reported as 50.8%. For the same compound, the inhibition at 70 µg/mL (HUVEC [30]) was 73.5%.
